Source: PubChem (Broad Institute)
This is a sample that favours compounds with a hit; in the whole collection about 3.2% have one here.
rRNA inh HTS – reduced GFP signal of wild-type E. coli, primary screen, bacterial rRNA inhibitor project, GFP/RFP fluorescence, OD600, single point | E. coli WT GFP vs humanized-ribosome RFP mutants, 24 h; hits give low values; DMSO median 0, no signal -100 | GFP signal change (wild-type ribosome), % (test concentration not listed) | 350,000 tested, 1.6% active | AID 720706, 2013;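 active = significant combined selectivity score with lowered wild-type GFP, culture density cut under 30%, mutant RFP and density less affected; inactive = any of these conditions unmet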
S100A4 inh HTS – inhibitors of S100A4-myosin IIA peptide binding, primary screen, biochemical, fluorescence polarization, TAMRA-MyoIIA peptide; 360,000 tested, 0.14% active; inhibition, % at 10.7 µM; AID 652163, 2013;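 active = mean inhibition of at least 70% across replicates, with every replicate also reaching that level; inconclusive = mean inhibition reaches 70% but some replicates fall short; inactive = mean inhibition below 70%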
Target sequence (P26447 whole entry, looked up): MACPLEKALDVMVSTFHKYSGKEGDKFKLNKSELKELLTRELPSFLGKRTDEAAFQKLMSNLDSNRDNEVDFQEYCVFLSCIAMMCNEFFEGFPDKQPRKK
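Test system: S100A4 monomer protein; Medium: HEPES pH 7.2 with CaCl2, KCl, NaCl, DTT, Triton; Probe or stimulus: TAMRA-labelled myosin IIA heavy-chain peptide probe, 5 nM; Doses: one dose per compound; Times: polarization read 5 min after assay mix addition, stable 5–60 min; Benchmarks: neutral control DMSO, positive control TFP.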
DENV2 CPE – inhibitors of DENV2 cytopathic effect, primary screen, cell-based, plate reader, single concentration; CPE inhibition, % at 9.99 µM; 350,000 tested, 1.7% active; DENV2-infected cells, cytopathic effect rescue; in the data active = CPE inhibition above about 20%, passing the limit was not always enough; inconclusive = no clear call, values can overlap the other calls; tested in BHK-21 cells
Cneo AK release – Cryptococcus neoformans cell lysis inducers, primary screen, AK release luminescence, single concentration; C. neoformans lysis, adenylate kinase release luminescence, 4 h; normalised: neutral wells 0, clomiphene wells 100; lysis activity, % at 15 µM; 360,000 tested, 0.2% active; AID 651654, 2012;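 active = mean lysis activity across replicates of at least 80%, whatever share of replicates individually reach that level; inactive = mean lysis activity below 80%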
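Material: C. neoformans cells | Amount: Yeast cell density of 5 × 10^6 cells/mL | Medium: Fresh YPD growth medium | Dosing: Single dose | Times: Static 4 h at 37 °C with compound, 1 h detection | Detection: AK luminescence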
PfHsp90 yeast 2 – growth inhibition of PfHsp90-expressing yeast, primary screen, antimalarial PfHsp90 inhibitor project, S. cerevisiae, BacTiter-Glo luminescence, single point, set 2; BacTiter-Glo ATP, 48 h; yeast lacking PDR1 and PDR3 efflux regulators; inhibition, % at 9.4 µM; 310,000 tested, 0.32% active;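 active = every replicate shows inhibition above about 80%, whatever the replicate mean, limit read from the data; inconclusive = mean inhibition reaches the set limit but some replicate falls short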
MLL AF4-AF9 inh – inhibitors of AF4 peptide binding to AF9, primary screen, biochemical, AlphaScreen, biotin-AF4 peptide, FLAG-AF9, single point; AID 651704, 2012; 350,000 tested, 0.47% active; inhibition, % at 10 µM; Protein AF-9 (Homo sapiens), P42568;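 active = every replicate reaching a set inhibition limit, whatever the replicate mean, cut at about 25% in these data; inconclusive = mean inhibition reaches that limit but some replicates miss it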
Target sequence (P42568 whole entry, looked up): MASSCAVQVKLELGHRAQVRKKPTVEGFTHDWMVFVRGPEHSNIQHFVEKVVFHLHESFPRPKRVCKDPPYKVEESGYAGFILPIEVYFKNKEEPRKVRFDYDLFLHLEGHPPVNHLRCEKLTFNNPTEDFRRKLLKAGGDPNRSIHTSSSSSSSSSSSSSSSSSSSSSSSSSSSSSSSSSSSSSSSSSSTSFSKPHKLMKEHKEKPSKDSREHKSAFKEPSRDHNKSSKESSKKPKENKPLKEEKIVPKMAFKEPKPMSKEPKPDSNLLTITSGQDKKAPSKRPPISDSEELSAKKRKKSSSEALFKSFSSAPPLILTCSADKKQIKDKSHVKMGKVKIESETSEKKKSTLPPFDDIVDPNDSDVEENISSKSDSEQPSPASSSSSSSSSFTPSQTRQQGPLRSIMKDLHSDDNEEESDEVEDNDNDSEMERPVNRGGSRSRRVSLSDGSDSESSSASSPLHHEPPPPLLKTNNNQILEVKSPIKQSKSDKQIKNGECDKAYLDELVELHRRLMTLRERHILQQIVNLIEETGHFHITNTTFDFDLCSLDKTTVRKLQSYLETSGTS
Large screens that a line does not name were inactive.

CCC(=O)N1[C@H](CN(CC)C(=O)c2cccc(F)c2)[C@H](c2ccccc2)[C@@H]1CO	none (no result: PfHsp90 yeast 2)
Cc1noc(C)c1NC(=O)Nc1ccc2c(c1)CC(=O)N([C@@H](C)CO)C[C@H](C)[C@H](CN(C)C)O2	DENV2 CPE 21 (no result: PfHsp90 yeast 2)
CN1C[C@@H]2[C@H](c3ccccc31)[C@@H](CO)N2C(=O)CN1CCOCC1	none (no result: S100A4 inh HTS, PfHsp90 yeast 2, MLL AF4-AF9 inh)
C[C@@H]1CCCCO[C@@H](CN(C)Cc2ccc(C(F)(F)F)cc2)[C@@H](C)CN([C@@H](C)CO)C(=O)c2cc(N(C)C)ccc2O1	none (no result: PfHsp90 yeast 2)
CCCCCCCN1C(Nc2ccccc2)=NC[C@@H]1Cc1ccccc1	none (no result: PfHsp90 yeast 2)
O=C(CCc1nc2ccccc2s1)OCC(=O)c1ccc[nH]1	rRNA inh HTS -27
C[C@H]1CCCCO[C@H](CN(C)C(=O)c2ccncc2)[C@@H](C)CN([C@@H](C)CO)C(=O)c2cc(NS(=O)(=O)c3cn(C)cn3)ccc2O1	none (no result: PfHsp90 yeast 2)
O=C(Nc1nc(-c2ccccn2)cs1)c1ccc(Br)s1	PfHsp90 yeast 2 126 (no result: rRNA inh HTS, S100A4 inh HTS, DENV2 CPE, MLL AF4-AF9 inh)
Clc1nccc(N2CCN(c3ccccc3Cl)CC2)n1	rRNA inh HTS -25 (no result: PfHsp90 yeast 2)
Cc1cccc(N(C(=O)CNC(=O)c2ccco2)C(C(=O)NC2CCCCC2)c2cccnc2)c1 (configuration not stated)	none
O=C(C[C@H]1C(=O)N(Cc2cccnc2)C[C@@H]1Cc1ccccc1)Nc1ccc(Br)cc1	none (no result: PfHsp90 yeast 2)
Cc1ccc(S(=O)(=O)N(C)C[C@@H]2OCCCC[C@H](C)Oc3ccc(NC(=O)Nc4ccc(C(F)(F)F)cc4)cc3C(=O)N([C@@H](C)CO)C[C@H]2C)cc1	DENV2 CPE 23 (no result: PfHsp90 yeast 2)
COc1cccc(/C=C2\Oc3cc(OCC(=O)N4CCCC4)ccc3C2=O)c1OC	rRNA inh HTS -24
COC(=O)c1ccncc1N	none (no result: Cneo AK release)
COc1ccccc1-c1cn(CC[C@H]2CC[C@@H](NC(=O)C3CCOCC3)[C@H](CO)O2)nn1	none (no result: PfHsp90 yeast 2)
C[C@@H]1CN([C@@H](C)CO)C(=O)c2cc(C#CC3CC3)cnc2O[C@@H]1CN(C)C(=O)C1CCCCC1	none (no result: S100A4 inh HTS, DENV2 CPE, Cneo AK release, PfHsp90 yeast 2, MLL AF4-AF9 inh)
CCN1C(Nc2ccccc2)=NC[C@@H]1CC(C)C	DENV2 CPE 22
C[C@@H]1CN([C@H](C)CO)C(=O)Cc2cc(NC(=O)Nc3ccc(F)cc3)ccc2O[C@H]1CN(C)Cc1ccc(-c2ccccc2)cc1	none (no result: PfHsp90 yeast 2)
CCC(=O)Nc1ccc2c(c1)C(=O)N(C)C[C@@H](OC)[C@@H](C)CN(C(=O)c1cnccn1)[C@@H](C)CO2	DENV2 CPE 29.3 (no result: PfHsp90 yeast 2)
CC(C)(C)c1ccc(C(=O)CC(Sc2ccc(Cl)cc2)C(=O)O)cc1 (configuration not stated)	PfHsp90 yeast 2 81 (no result: Cneo AK release)
CO[C@H]1CN(C)C(=O)c2ccc(NC(=O)c3cccc(F)c3)cc2OC[C@H](C)N(C(C)=O)C[C@H]1C	none (no result: PfHsp90 yeast 2)
CCn1nnc(NC(=O)c2ccc([N+](=O)[O-])o2)n1	rRNA inh HTS -23 (no result: Cneo AK release)
CO[C@@H]1CN(C)C(=O)c2cc(NC(=O)C3CC3)ccc2OC[C@@H](C)N(C(=O)CN(C)C)C[C@@H]1C	none (no result: PfHsp90 yeast 2)
CO[C@H]1CN(C)C(=O)c2ccc(NC(=O)Nc3cc(F)ccc3F)cc2OC[C@@H](C)NC[C@@H]1C	none (no result: PfHsp90 yeast 2)
CC(=O)C1C(=O)C=C(c2cccs2)CC1c1ccccc1 (configuration not stated)	none
Cc1ccc(C2CCN(C(=S)NC3CCCCC3)C2)cc1 (configuration not stated)	Cneo AK release 119
O=C(NC1CCCCC1)N1CC(=O)N2[C@H](C1)[C@@H](c1ccc(-c3ccccc3)cc1)[C@@H]2CO	none (no result: Cneo AK release, PfHsp90 yeast 2)
COc1ccc2nc(SCC(=O)Nc3ccccc3OC)[nH]c2c1	rRNA inh HTS -24 (no result: Cneo AK release)
C[C@@H]1CN([C@@H](C)CO)C(=O)c2cc(NC(=O)Cn3cnnn3)ccc2O[C@@H]1CN(C)C	none (no result: PfHsp90 yeast 2)
COc1ccc(CCNC(=O)c2cnc3scc(C)n3c2=O)cc1OC	DENV2 CPE 75.1
Cc1onc(-c2ccccc2)c1NC(=O)Nc1ccc(OC(F)F)cc1	rRNA inh HTS -22 (no result: PfHsp90 yeast 2)
COC(=O)c1cc(=O)n(-c2ccccc2)c(=Nc2ccccc2)s1	MLL AF4-AF9 inh 28
Cc1cccc(CN2CCN(C3CN(Cc4cn(Cc5ccc(Cl)cc5)nn4)S(=O)(=O)C3)CC2)c1 (configuration not stated)	rRNA inh HTS -25 (no result: Cneo AK release, PfHsp90 yeast 2)
CCN(Cc1nc(-c2ccc(C)cc2)no1)C(=O)c1ccco1	none
C[C@@H]1CN([C@H](C)CO)S(=O)(=O)c2ccc(-c3cncnc3)cc2O[C@H]1CN(C)C(=O)C1CCCCC1	none (no result: PfHsp90 yeast 2)
O=C(Nc1ccccc1F)N1CC(=O)N2[C@H](CO)[C@H](c3ccc(C#Cc4ccc(F)cc4)cc3)[C@@H]2C1	DENV2 CPE 27.4 (no result: Cneo AK release, PfHsp90 yeast 2)
C[C@@H]1CCCCO[C@@H](CN(C)C(=O)Nc2ccc3c(c2)OCO3)[C@H](C)CN([C@H](C)CO)C(=O)c2cc(NC(=O)C3CCCCC3)ccc2O1	none (no result: PfHsp90 yeast 2)
COc1cc2nc(Nc3ccc(F)cc3)nc(N)c2cc1OC	rRNA inh HTS -16
Cc1noc(C)c1NC(=O)Nc1cccc2c1O[C@@H](CN(C)S(=O)(=O)c1ccccc1)[C@H](C)CN([C@H](C)CO)C2=O	none (no result: S100A4 inh HTS, DENV2 CPE, Cneo AK release, PfHsp90 yeast 2, MLL AF4-AF9 inh)
C[C@@H]1CN([C@H](C)CO)C(=O)c2cc(-c3ccc(F)cc3)cnc2O[C@H]1CN(C)C(=O)C1CCC1	none (no result: PfHsp90 yeast 2)
O=C(C[C@H]1CC[C@@H](NC(=O)Nc2ccc3c(c2)OCO3)[C@H](CO)O1)NCc1ccc2c(c1)OCO2	none (no result: PfHsp90 yeast 2)
COc1ccc2c3c([nH]c2c1)[C@@H](CO)N(C(=O)Nc1ccc(F)cc1)CC31CCN(S(=O)(=O)c2ccccc2)CC1	DENV2 CPE 71 (no result: S100A4 inh HTS, Cneo AK release, PfHsp90 yeast 2)
COCCCN(Cc1ccco1)C(=O)Cn1ncc2c([nH]c3ccccc32)c1=O	DENV2 CPE 25
COc1cccc(-c2ccc([C@@H]3[C@H](CO)N4CCCCN(S(=O)(=O)c5cn(C)cn5)C[C@@H]34)cc2)c1	DENV2 CPE 27 (no result: PfHsp90 yeast 2)
